MIC and inhibition data for six compounds are collected here from ChEMBL document CHEMBL4390647, “Efficient click chemistry towards novel 1H-1,2,3-triazole-tethered 4H-chromene-d-glucose conjugates: Design, synthesis and evaluation of in vitro antibacterial, MRSA and antifungal activities” (Eur J Med Chem, 2019).

In brackets after ≈: the same amount, converted by molar mass.

The subject of data set [1] is Aspergillus niger. Put plainly: Antifungal activity against Aspergillus niger ATCC 439 measured after 72 hrs by agar dilution method. The conditions noted are these: ATCC 439, 72 h. Format: functional. The procedure, abridged:
(§1)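 Agar dilution on Sabouraud dextrose agar, with compounds at […] to 0.78 μM in twofold steps. Fungal suspensions at 10 CFU/mL as printed were applied to the compound-containing plates. Incubation at 35°C; MIC read after 72 h. Three experiments.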

Data set [2] deals with Bacillus subtilis. The data set is described as follows: Antibacterial activity against Bacillus subtilis ATCC 11774 after 18 to 20 hrs by microbroth dilution method. In kind it is functional. The procedure, abridged:
(§2)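 Inoculum from a 4–6-h broth adjusted to 0.5 McFarland, final 5 × 10⁵ CFU/mL. Incubation at 35°C for 18–20 h. MIC taken as the lowest concentration giving complete inhibition of visible growth; three experiments.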

In data set [3] the test system is Salmonella typhimurium. Put plainly: Antibacterial activity against Salmonella typhimurium ATCC 14028 measured after 18 to 20 hrs by microbroth dilution method. Conditions: Salmonella enterica. Format: functional, Salmonella enterica subsp. enterica serovar Typhimurium. The procedure, abridged:
as §2

Data set [4] deals with Pseudomonas aeruginosa. Put plainly: Antibacterial activity against Pseudomonas aeruginosa […] measured after 18 to 20 hrs by microbroth dilution method. Format: functional. The method, boiled down:
as §2

The subject of data set [5] is Aspergillus flavus. Put plainly: Antifungal activity against Aspergillus flavus ATCC 204304 measured after 72 hrs by agar dilution method. In kind it is functional. The conditions noted are these: ATCC 204304, 72 h. The procedure, abridged: as §1
On the technique in general: In agar dilution the substance is mixed into plates at graded concentrations.

The test system of data set [6] is Staphylococcus aureus. Put plainly: Antibacterial activity against Staphylococcus aureus ATCC 11632 after 18 to 20 hrs by microbroth dilution method. In kind it is functional. The method, boiled down:
as §2
(In general: Broth dilution looks for growth in wells or tubes with falling amounts of substance.)

Data set [7] can be described thus: Cytotoxicity against mouse RAW264.7 cells assessed as growth inhibition at 50 ug/mL after 120 hrs by MTT assay relative to control. In kind it is cell-based. Conditions: read-out: GI. The method, boiled down:
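RAW 264.7 mouse macrophages were seeded at 25,000 cells/well and left to attach overnight. Compound in DMSO was added from a 200× concentrate, in duplicate wells, to a 50 μg/mL test level; DMSO served as control. Exposure 120 h at 37°C in 5% CO₂. MTT (4 mg/mL in PBS) was added for 4 h, formazan dissolved in DMSO, and absorbance read at 560 nm. Viability expressed as % of untreated cells, mean ± SE of at least three independent experiments.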
A general note: Formazan colour is commonly taken as a measure of viable cells.

For data set [8], the system named is Staphylococcus aureus. Put plainly: Antibacterial activity against Staphylococcus aureus MRSA198 clinical isolate-1 measured after 18 to 20 hrs by microbroth dilution method. In kind it is functional. Conditions: MRSA198 isolate-1.
The test system of data set [9] is Candida albicans. The data set is described as follows: Antifungal activity against Candida albicans ATCC 7754 after 72 hrs by agar dilution method. Format: functional. The conditions noted are these: ATCC 7754, 72 h. The method, boiled down:
as §1

Data set [10] has as its system Staphylococcus epidermidis. Put plainly: Antibacterial activity against Staphylococcus epidermidis ATCC 12228 after 18 to 20 hrs by microbroth dilution method. Format: functional. The method, boiled down: as §2
The test system of data set [11] is Staphylococcus aureus. The data set is described as follows: Antibacterial activity against Staphylococcus aureus MRSA198 clinical isolate-2 measured after 18 to 20 hrs by microbroth dilution method. Conditions: MRSA198 isolate-2. In kind it is functional.
For data set [12], the system named is Escherichia coli. The data set is described as follows: Antibacterial activity against Escherichia coli ATCC 25922 measured after 18 to 20 hrs by microbroth dilution method. Format: functional. The method, boiled down:
as §2

Data set [13] deals with Staphylococcus aureus. Put plainly: Antibacterial activity against Staphylococcus aureus MRSA198 clinical isolate-3 measured after 18 to 20 hrs by microbroth dilution method. In kind it is functional. The conditions noted are these: MRSA198 isolate-3.
The test system of data set [14] is Saccharomyces cerevisiae. Put plainly: Antifungal activity against Saccharomyces cerevisiae SH 20 after 72 hrs by agar dilution method. Conditions: SH 20, 72 h. Format: functional. The method, boiled down:
as §1

Data set [15] has as its system Klebsiella pneumoniae. Put plainly: Antibacterial activity against measured after Klebsiella pneumoniae ATCC 4352 measured after 18 to 20 hrs by microbroth dilution method. Format: functional. The procedure, abridged: as §2

Broadly, the MIC is the smallest concentration in the dilution series that meets the test's criterion for growth inhibition. Low values mean greater potency, high ones weaker potency. On to `CC(=O)OC[C@H]1O[C@@H](n2cc(COc3ccc4c(c3)OC(N)=C(C#N)C4c3cccc(Cl)c3Cl)nn2)[C@H](OC(C)=O)[C@@H](OC(C)=O)[C@@H]1OC(C)=O` (some centres undefined), for which the MIC in data set [1] is 200 µM (≈ 149 µg/mL); in [2] it was 25 µM (≈ 18.6 µg/mL); in data set [3], 50 µM (≈ 37.2 µg/mL); in [4] it was 6.25 µM (≈ 4.65 µg/mL); in data set [5], 200 µM (≈ 149 µg/mL); in data set [6], 50 µM (≈ 37.2 µg/mL). The MIC in data set [8] was found to be 200 µM (≈ 149 µg/mL); in data set [9], 25 µM (≈ 18.6 µg/mL); in data set [10], 200 µM (≈ 149 µg/mL); in data set [11], 200 µM (≈ 149 µg/mL); in data set [12] it was 200 µM (≈ 149 µg/mL); in [13], 100 µM (≈ 74.5 µg/mL). Also, in data set [7], the inhibition at 120 h, 50 ug/mL worked out at 23.8%.
Regarding `COc1cccc(C2C(C#N)=C(N)Oc3cc(OCc4cn([C@@H]5O[C@H](COC(C)=O)[C@@H](OC(C)=O)[C@H](OC(C)=O)[C@H]5OC(C)=O)nn4)ccc32)c1` (some centres undefined), the minimum inhibitory concentration (MIC) was found to be 400 µM (≈ 282 µg/mL) in [1]; 200 µM (≈ 141 µg/mL) in [2]; 100 µM (≈ 70.6 µg/mL) in data set [3]; 400 µM (≈ 282 µg/mL) in data set [4]; 1.56 µM (≈ 1.1 µg/mL) in data set [5]; 400 µM (≈ 282 µg/mL) in data set [6]. Further, the MIC is 400 µM (≈ 282 µg/mL) in data set [9]; 25 µM (≈ 17.6 µg/mL) in data set [14]; 100 µM (≈ 70.6 µg/mL) in data set [10]; 200 µM (≈ 141 µg/mL) in [12]; 6.25 µM (≈ 4.41 µg/mL) in data set [15]; 400 µM (≈ 282 µg/mL) in [13]. For the same compound, the inhibition at 120 h, 50 ug/mL in [7] is 25.1%.
Turning to `CC(=O)OC[C@H]1O[C@@H](n2cc(COc3ccc4c(c3)OC(N)=C(C#N)C4c3ccccc3[N+](=O)[O-])nn2)[C@H](OC(C)=O)[C@@H](OC(C)=O)[C@@H]1OC(C)=O` (some centres undefined), the minimum inhibitory concentration (MIC) in data set [1] was found to be 400 µM (≈ 288 µg/mL); in [2] it was 100 µM (≈ 72.1 µg/mL); in data set [4], 400 µM (≈ 288 µg/mL); in data set [5] it was 6.25 µM (≈ 4.5 µg/mL); in [6], 6.25 µM (≈ 4.5 µg/mL); in data set [8], 6.25 µM (≈ 4.5 µg/mL). In addition, the MIC came to 50 µM (≈ 36 µg/mL) in data set [9]; 12.5 µM (≈ 9.01 µg/mL) in data set [10]; 1.56 µM (≈ 1.12 µg/mL) in data set [11]; 50 µM (≈ 36 µg/mL) in data set [12]; 400 µM (≈ 288 µg/mL) in [15]; 3.12 µM (≈ 2.25 µg/mL) in [13]. In data set [7], the inhibition at 120 h, 50 ug/mL was found to be 15.4%.
`COc1cc(OC)cc(C2C(C#N)=C(N)Oc3cc(OCc4cn([C@@H]5O[C@H](COC(C)=O)[C@@H](OC(C)=O)[C@H](OC(C)=O)[C@H]5OC(C)=O)nn4)ccc32)c1` (some centres undefined): the minimal inhibitory concentration (MIC) in data set [1] was found to be 100 µM (≈ 73.6 µg/mL); in data set [2], 50 µM (≈ 36.8 µg/mL); in data set [3], 50 µM (≈ 36.8 µg/mL); in data set [5], 50 µM (≈ 36.8 µg/mL); in data set [6], 100 µM (≈ 73.6 µg/mL); in data set [8] it was 400 µM (≈ 294 µg/mL). The MIC in [9] is 25 µM (≈ 18.4 µg/mL); in data set [14] it was 6.25 µM (≈ 4.6 µg/mL); in data set [10], 3.12 µM (≈ 2.3 µg/mL); in data set [11], 400 µM (≈ 294 µg/mL); in data set [12], 100 µM (≈ 73.6 µg/mL); in data set [15] it was 100 µM (≈ 73.6 µg/mL). Also, 200 µM (≈ 147 µg/mL) was the least that counted as inhibitory in [13] (MIC). The inhibition at 120 h, 50 ug/mL in data set [7] was 19.5%.
Consider `COc1ccc(C2C(C#N)=C(N)Oc3cc(OCc4cn([C@@H]5O[C@H](COC(C)=O)[C@@H](OC(C)=O)[C@H](OC(C)=O)[C@H]5OC(C)=O)nn4)ccc32)c(OC)c1` (some centres undefined), for which the MIC in data set [1] turned out to be 400 µM (≈ 294 µg/mL); in [2], 50 µM (≈ 36.8 µg/mL); in [3] it was 50 µM (≈ 36.8 µg/mL); in data set [6] it was 1.56 µM (≈ 1.15 µg/mL); in [8], 1.56 µM (≈ 1.15 µg/mL); in data set [9], 12.5 µM (≈ 9.2 µg/mL). The minimal inhibitory concentration (MIC) turned out to be 50 µM (≈ 36.8 µg/mL) in [14]; 25 µM (≈ 18.4 µg/mL) in [10]; 1.56 µM (≈ 1.15 µg/mL) in [11]; 12.5 µM (≈ 9.2 µg/mL) in data set [15]; 6.25 µM (≈ 4.6 µg/mL) in data set [13]. Besides, the inhibition at 120 h, 50 ug/mL in data set [7] was 12.4%.
As to `Clc1ccc(COC(Cn2ccnc2)c2ccc(Cl)cc2Cl)c(Cl)c1` (centres undefined) [MICONAZOLE], the minimal inhibitory concentration (MIC) is 1.56 µM (≈ 0.649 µg/mL) in [1], 1.56 µM (≈ 0.649 µg/mL) in [5], 3.12 µM (≈ 1.3 µg/mL) in [9] and 3.12 µM (≈ 1.3 µg/mL) in [14].
